Tests used:
[1] = target: Tyrosine-protein kinase JAK1 (Homo sapiens, UniProt P23458); assay: Inhibition of recombinant JAK1 using poly(Glu,Ala,Tyr) as substrate after 2 hrs by luminometric assay
[2] = Half life in human liver microsomes at 5 uM; type: ADME, Microsome
Method in brief: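 Compound at 5 μM with human, mouse or dog microsomes at 0.87 mg/mL, or rat and monkey microsomes at 1 mg/mL, in 50 mM potassium phosphate pH 7.4 with NADPH regenerating system at 37 °C.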

Cytochrome P450 1A2 [3] = target: T1, Cytochrome P450 1A2 (Homo sapiens, UniProt P05177); assay: Inhibition of CYP1A2 in human liver microsomes using phenacetin as substrate by LC-MS/MS analysis; type: ADME, Microsome
T1 sequence (P05177 whole entry): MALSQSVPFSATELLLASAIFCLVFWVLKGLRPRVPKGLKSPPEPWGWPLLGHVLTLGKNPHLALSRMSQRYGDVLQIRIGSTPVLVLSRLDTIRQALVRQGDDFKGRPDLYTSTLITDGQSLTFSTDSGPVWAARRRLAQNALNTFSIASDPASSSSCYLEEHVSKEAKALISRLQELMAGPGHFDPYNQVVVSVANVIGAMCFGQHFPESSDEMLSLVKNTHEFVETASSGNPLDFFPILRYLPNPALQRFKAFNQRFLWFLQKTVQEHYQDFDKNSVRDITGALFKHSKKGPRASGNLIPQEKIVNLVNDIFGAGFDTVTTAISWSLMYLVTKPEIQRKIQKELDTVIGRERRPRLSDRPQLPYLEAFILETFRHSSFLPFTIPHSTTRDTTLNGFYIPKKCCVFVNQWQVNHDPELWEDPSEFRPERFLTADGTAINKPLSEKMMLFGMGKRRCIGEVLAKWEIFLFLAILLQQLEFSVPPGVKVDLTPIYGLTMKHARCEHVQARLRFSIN

[4] = target: Macrophage colony-stimulating factor 1 receptor (Homo sapiens, UniProt P07333); assay: Inhibition of c-fms
Sequence of Macrophage colony-stimulating factor 1 receptor (P07333 whole entry): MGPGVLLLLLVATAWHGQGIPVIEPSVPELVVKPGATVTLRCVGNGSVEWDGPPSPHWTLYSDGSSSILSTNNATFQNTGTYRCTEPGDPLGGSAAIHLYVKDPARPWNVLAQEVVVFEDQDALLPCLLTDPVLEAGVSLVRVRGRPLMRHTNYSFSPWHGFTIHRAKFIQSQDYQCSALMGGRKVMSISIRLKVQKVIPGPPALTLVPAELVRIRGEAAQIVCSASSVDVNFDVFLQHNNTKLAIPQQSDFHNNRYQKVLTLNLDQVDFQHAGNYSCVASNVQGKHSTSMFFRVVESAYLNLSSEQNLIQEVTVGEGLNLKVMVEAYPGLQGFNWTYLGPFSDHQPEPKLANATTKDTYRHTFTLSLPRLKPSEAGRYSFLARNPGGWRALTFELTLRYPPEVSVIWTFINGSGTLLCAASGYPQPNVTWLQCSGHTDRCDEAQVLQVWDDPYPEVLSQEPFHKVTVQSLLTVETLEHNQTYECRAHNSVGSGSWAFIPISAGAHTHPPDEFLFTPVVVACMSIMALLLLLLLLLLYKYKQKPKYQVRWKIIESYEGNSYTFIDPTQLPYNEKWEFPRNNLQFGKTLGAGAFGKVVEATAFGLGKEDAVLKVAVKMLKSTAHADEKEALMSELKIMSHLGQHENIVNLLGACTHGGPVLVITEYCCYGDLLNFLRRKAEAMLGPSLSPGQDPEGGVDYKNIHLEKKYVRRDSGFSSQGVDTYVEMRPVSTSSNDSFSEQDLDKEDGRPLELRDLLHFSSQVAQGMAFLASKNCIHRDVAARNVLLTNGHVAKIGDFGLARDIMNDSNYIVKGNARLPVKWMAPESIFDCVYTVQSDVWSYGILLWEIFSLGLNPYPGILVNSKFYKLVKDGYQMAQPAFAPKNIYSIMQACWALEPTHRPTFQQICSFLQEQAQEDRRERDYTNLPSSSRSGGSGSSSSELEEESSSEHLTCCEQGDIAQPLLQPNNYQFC

[5] = Efflux ratio of apparent permeability across human Caco2 cells at 10 uM after 120 mins by LC-MS/MS analysis; type: ADME, cell-based; details: Caco-2
Method in brief: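 Caco-2 monolayers (passage 40–60) seeded at 1 × 10⁵ cells/cm², used on day 20; HBSS pH 7.4 with 25 mM HEPES and 4.45 mM glucose, 37 °C, 5% CO₂; 10 μM final (1% DMSO) dosed apical or basolateral, 120 min; both compartments quantified by LC-MS/MS; duplicate; reference compounds as controls; monolayer integrity by lucifer yellow permeation.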

Cytochrome P450 1A2 [6] = target: T1, Cytochrome P450 1A2; assay: Induction of CYP1A2 in human liver microsomes; type: ADME, Microsome
[7] = Terminal half life in beagle dog at 5 mg/kg, po; type: ADME, organism-based, Canis lupus familiaris; design: dose 5 mg/kg, route oral; details: in vivo, read-out: beta t1/2 (converted)
Method in brief: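 Single oral dose by gavage as suspension in 0.5% methylcellulose/0.1% Tween 80 (mouse, rat, monkey) or in gelatin capsules (dog). Serial blood samples taken from 0 to 24 h into K3EDTA tubes; plasma stored at −70 °C until analysis. Parameters derived by noncompartmental methods. Rat, dog and monkey n = 3; mouse values estimated from mean concentration-time data, n = 3 mice per time point.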

[8] = AUC (0 to infinity) in rhesus monkey at 20 mg/kg, po; type: ADME, organism-based, Macaca mulatta; design: time infinity, dose 20 mg/kg, route oral; details: plasma
Method in brief: (§1)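 Single oral gavage at 50 (mouse, rat), 5 (dog) or 20 (monkey) mg/kg; rodents and monkeys received suspensions in 0.5% methylcellulose/0.1% Tween 80, dogs gelatin capsules. Serial blood taken 0–24 h into K3EDTA, plasma stored at −70 °C. Parameters estimated by noncompartmental analysis, n = 3 per species (mouse values from mean concentration–time data, 3 mice per time point).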

[9] = target: Non-receptor tyrosine-protein kinase TYK2 (Homo sapiens, UniProt P29597); assay: Inhibition of TYK2
[10] = target: Voltage-gated inwardly rectifying potassium channel KCNH2 (Homo sapiens, UniProt Q12809); assay: Displacement of dofetilide from human ERG
Sequence of Voltage-gated inwardly rectifying potassium channel KCNH2 (Q12809 whole entry): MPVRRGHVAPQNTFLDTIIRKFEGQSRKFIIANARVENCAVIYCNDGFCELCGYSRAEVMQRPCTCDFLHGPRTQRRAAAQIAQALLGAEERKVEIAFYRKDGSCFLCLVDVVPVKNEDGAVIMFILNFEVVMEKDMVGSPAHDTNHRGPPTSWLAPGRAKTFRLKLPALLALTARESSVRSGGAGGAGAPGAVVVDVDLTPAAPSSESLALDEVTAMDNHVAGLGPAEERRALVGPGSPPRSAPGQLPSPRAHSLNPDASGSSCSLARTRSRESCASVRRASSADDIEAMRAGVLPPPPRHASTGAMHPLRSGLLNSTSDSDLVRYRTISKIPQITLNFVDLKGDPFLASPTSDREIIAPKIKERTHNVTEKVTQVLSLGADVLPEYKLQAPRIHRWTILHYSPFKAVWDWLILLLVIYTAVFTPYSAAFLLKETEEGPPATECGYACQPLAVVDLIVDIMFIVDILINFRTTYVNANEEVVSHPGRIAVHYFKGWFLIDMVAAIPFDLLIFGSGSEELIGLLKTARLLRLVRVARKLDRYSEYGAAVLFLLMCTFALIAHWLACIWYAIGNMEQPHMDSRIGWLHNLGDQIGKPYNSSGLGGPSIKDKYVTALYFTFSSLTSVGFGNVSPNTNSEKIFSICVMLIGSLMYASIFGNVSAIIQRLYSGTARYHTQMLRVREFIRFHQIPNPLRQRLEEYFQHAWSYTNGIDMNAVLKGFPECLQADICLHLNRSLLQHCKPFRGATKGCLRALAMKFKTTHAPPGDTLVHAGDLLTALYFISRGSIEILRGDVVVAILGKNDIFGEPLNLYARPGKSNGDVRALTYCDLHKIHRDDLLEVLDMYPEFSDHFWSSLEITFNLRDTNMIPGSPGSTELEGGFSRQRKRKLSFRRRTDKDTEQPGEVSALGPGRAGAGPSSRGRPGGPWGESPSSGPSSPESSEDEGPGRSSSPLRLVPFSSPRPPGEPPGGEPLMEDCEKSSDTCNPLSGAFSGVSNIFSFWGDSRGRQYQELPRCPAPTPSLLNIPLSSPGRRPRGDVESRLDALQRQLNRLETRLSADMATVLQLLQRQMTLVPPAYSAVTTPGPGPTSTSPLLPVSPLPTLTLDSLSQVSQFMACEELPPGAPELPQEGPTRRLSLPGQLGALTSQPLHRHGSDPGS

[11] = Oral bioavailability in rhesus monkey at 20 mg/kg; type: ADME, organism-based, Macaca mulatta; details: in vivo; method in brief: as §1
Cytochrome P450 3A4 = Cytochrome P450 3A4 (Homo sapiens, UniProt P08684); assay: Induction of CYP3A4 in human liver microsomes; type: ADME, Microsome
Sequence of Cytochrome P450 3A4 (P08684 whole entry): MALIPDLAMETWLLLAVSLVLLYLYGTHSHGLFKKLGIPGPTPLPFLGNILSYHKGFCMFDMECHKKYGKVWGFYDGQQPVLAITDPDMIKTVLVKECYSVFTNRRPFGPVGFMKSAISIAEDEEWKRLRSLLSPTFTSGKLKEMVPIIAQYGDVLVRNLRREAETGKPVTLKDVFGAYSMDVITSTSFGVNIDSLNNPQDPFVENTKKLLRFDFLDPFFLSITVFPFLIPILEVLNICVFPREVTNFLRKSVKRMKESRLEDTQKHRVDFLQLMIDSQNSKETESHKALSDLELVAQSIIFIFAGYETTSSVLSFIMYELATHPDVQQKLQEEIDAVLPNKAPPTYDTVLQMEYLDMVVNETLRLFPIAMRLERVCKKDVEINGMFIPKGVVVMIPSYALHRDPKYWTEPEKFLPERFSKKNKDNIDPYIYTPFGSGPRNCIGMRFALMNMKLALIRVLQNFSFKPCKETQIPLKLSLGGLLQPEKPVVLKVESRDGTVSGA

[12] = AUC (0 to infinity) in Wistar rat at 50 mg/kg, po; type: ADME, organism-based; design: dose 50 mg/kg, route oral, time infinity; details: plasma; method in brief: as §1
[13] = target: Tyrosine-protein kinase JAK2 (Homo sapiens, UniProt O60674); assay: Inhibition of recombinant JAK2 using poly(Glu,Ala,Tyr) as substrate after 2 hrs by luminometric assay
Sequence of Tyrosine-protein kinase JAK2 (O60674 whole entry): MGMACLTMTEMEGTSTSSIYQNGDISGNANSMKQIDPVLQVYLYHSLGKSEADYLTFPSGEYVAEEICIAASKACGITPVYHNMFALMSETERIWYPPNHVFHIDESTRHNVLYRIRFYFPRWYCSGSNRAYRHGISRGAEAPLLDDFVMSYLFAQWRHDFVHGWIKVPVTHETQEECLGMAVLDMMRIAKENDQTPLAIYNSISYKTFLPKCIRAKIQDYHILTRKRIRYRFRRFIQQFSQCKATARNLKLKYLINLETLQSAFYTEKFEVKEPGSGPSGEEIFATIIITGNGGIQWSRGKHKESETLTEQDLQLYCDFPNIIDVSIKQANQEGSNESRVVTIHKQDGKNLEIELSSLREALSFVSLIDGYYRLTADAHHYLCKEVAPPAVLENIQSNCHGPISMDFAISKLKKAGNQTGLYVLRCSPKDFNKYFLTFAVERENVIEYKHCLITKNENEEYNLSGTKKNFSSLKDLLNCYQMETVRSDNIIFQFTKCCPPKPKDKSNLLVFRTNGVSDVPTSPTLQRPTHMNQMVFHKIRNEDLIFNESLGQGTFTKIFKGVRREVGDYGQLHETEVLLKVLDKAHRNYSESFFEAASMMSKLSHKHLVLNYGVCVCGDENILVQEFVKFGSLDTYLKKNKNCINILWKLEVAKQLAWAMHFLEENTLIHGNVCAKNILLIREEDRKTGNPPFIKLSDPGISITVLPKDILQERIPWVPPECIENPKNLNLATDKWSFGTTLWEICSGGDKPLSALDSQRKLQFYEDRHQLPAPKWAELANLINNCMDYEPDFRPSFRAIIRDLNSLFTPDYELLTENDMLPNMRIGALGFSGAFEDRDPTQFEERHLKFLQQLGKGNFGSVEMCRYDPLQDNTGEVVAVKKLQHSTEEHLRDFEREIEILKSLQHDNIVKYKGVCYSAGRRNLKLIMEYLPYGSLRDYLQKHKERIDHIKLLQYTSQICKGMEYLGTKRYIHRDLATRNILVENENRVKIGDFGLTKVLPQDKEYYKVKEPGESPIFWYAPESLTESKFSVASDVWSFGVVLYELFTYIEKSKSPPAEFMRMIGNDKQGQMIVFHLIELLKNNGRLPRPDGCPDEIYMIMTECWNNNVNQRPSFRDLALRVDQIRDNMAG

[14] = AUC (0 to infinity) in BALB/c nude mouse at 50 mg/kg, po; type: ADME, organism-based; design: time infinity, dose 50 mg/kg, route oral; details: plasma; method in brief: as §1
[15] = AUC (0 to infinity) in beagle dog at 5 mg/kg, po; type: ADME, organism-based, Canis lupus familiaris; design: time infinity, dose 5 mg/kg, route oral; details: plasma; method in brief: as §1

Sequence of Tyrosine-protein kinase JAK1 (P23458 whole entry): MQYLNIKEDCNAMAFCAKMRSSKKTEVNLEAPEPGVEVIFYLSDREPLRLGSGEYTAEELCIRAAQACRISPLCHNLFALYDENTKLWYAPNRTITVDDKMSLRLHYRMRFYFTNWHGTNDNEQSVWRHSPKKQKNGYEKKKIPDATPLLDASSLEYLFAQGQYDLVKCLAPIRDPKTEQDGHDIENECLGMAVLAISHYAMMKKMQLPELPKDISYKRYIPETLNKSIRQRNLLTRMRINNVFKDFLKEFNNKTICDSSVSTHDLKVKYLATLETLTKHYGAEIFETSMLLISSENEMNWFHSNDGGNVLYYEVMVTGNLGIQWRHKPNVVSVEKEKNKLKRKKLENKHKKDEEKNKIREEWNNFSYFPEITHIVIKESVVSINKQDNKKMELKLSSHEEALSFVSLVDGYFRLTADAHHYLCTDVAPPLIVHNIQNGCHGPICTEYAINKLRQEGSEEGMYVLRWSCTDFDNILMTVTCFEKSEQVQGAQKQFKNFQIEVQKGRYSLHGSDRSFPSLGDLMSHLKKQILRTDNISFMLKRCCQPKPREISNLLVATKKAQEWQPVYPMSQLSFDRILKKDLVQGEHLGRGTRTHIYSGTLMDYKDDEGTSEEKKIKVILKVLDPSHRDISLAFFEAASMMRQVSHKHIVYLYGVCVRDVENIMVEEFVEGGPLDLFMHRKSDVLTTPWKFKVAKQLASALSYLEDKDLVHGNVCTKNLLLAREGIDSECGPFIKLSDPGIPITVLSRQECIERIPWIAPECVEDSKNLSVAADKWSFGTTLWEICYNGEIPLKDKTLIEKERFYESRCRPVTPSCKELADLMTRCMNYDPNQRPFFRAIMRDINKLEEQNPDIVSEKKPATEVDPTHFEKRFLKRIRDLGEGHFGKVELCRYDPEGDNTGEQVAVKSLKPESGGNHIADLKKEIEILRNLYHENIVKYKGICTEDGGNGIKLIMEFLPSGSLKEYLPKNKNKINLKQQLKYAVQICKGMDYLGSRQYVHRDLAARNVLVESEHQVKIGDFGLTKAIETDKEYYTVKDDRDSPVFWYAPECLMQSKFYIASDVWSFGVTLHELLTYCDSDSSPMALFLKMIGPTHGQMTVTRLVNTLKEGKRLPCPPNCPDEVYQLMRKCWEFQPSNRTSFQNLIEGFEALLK

SMILES: C1=C2COC/C=C/COCc3cc(ccc3OCCN3CCCC3)Nc3nccc(n3)C(=C1)O2 (mixture of isomers) [CT-1578]
- IC50 [1]: 2700 nM
- half-life at 5 µM [2]: > 1 h
- IC50 (Cytochrome P450 1A2 [3]): > 10000 nM
- IC50 [4]: 69 nM
- efflux ratio at 2 h, 10 µM [5]: 1.1
- Activity (Cytochrome P450 1A2 [6]): Not Active
- half-life [7]: 1.5 h
- AUC(0-inf) [8]: 7590 ng·h/mL
- IC50 [9]: 230 nM
- IC50 [10]: > 10000 nM
- bioavailability [11]: 32%
- Activity (Cytochrome P450 3A4): Not Active
- AUC(0-inf) [12]: 1500 ng·h/mL
- IC50 [13]: 46 nM
- AUC(0-inf) [14]: 2020 ng·h/mL
- AUC(0-inf) [15]: 96 ng·h/mL

Source: ChEMBL document CHEMBL2034857, “Discovery of the macrocycle (9E)-15-(2-(pyrrolidin-1-yl)ethoxy)-7,12,25-trioxa-19,21,24-triaza-tetracyclo[18.3.1.1(2,5).1(14,18)]hexacosa-1(24),2,4,9,14(26),15,17,20,22-nonaene (SB1578), a potent inhibitor of janus kinase 2/fms-like tyrosine kinase-3 (JAK2/FLT3) for the treatment of rheumatoid …” (J Med Chem, 2012)
